Results taken from article PMC4788712 (Acta Pharmaceutica Sinica. B, 2015).
Several values for one entry are separate records, joined by “and”; a condition that tells them apart may be missing. Equal entries are not always repeated. Where two headings read alike, the source gives them in different places.

Legend:
[1] = Plasma pharmacokinetics after a single oral dose of AZT; format: in vivo, human; details: for Plasma concentration of the phosphorylated metabolites: after single oral dose 600 mg AZT
In short: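 Open-label study in 12 healthy Chinese men (20–28 y) after an overnight fast of at least 12 h. Each took a single 600 mg oral dose of test compound with 240 mL water, with standardized meals at 4 and 10 h. Heparinized blood (20 mL) was drawn by antecubital catheter predose and at 0.5–10 h. Plasma was stored at –20 °C and assayed by validated LC–MS/MS (C18; 0.2% formic acid/methanol), LLOQ 0.1125 pg/μL.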

[2] = format: in vivo, human; details: for AUC0-t / AUC0-∞ / MRT0-t / MRT0-∞ / t1/2: in hPBMCs, single oral dose 600 mg AZT, mean±SD, n=12; for MRT inf / MRT last / half-life: male, human, peripheral blood mononuclear cells (hPBMCs), po, 600 mg
[3] = liver or heart mitochondria; cited from earlier work
[4] = Safety and tolerability in healthy subjects; format: in vivo, human
In short: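 Open-label, single-dose study in 12 screened healthy Chinese men, negative for hepatitis and HIV. After an overnight fast of at least 12 h, each took 600 mg orally with 240 mL water, with standardized meals at 4 and 10 h. Safety was assessed in all completers under prolonged bed rest, extended stay in the clinical unit, and enhanced clinical monitoring and nursing.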

[5] = single oral dose 600 mg AZT, 12 subjects

Row | Plasma concentration of the phosphorylated metabolites [1] | AUC0-t [2] | AUC0-∞ [2] [ng⋅h/10^6 cell] | MRT inf [2] [h] | MRT last [2] [h] | half-life [2] [min] | SMILES | MRT0-t [2] [h] | MRT0-∞ [2] [h] | t1/2 [2] [h] | further results
1 | not present in measurable levels | 0.345±0.055 ng⋅h/10^6 cell | 0.615±0.161 | – | – | – | Cc1cn([C@H]2C[C@H](N=[N+]=[N-])[C@@H](COP(=O)(O)OP(=O)(O)O)O2)c(=O)[nH]c1=O [AZT-DP, AZT diphosphate] | 0.792 ± 12.028 | 14.270 ± 6.350 | 8.285 ± 2.840 | –
2 | not present in measurable levels | 0.223±0.043 ng⋅h/10^6 cell | 0.279±0.069 | 6.33 ± 1.14 | 3.87 ± 0.235 | 254 ± 58.6 | Cc1cn([C@H]2C[C@H](N=[N+]=[N-])[C@@H](CO[P@](=O)(O)O[P@](=O)(O)OP(=O)(O)O)O2)c(=O)[nH]c1=O [AZT-TP, 5′-AZT triphosphate] | – | – | – | Detection of AZT-TP during incubation in mitochondria [3]: No AZT-TP was detected
3 | – | 0.371±0.193 ng⋅h/10^6 cell | 0.396±0.189 | 14.9 ± 32.4 | 4.94 ± 19.3 | 150 ± 38.3 | Cc1cn([C@H]2C[C@H](N=[N+]=[N-])[C@@H](CO)O2)c(=O)[nH]c1=O [AZT, 3'-azido-3'-deoxythymidine] | – | – | – | Hypersensitivity to AZT ([4]; 12 subjects): None of the 12 subjects had hypersensitivity; Tolerability ([4]; single oral dose 600 mg AZT, 12 healthy Chinese male subjects): well tolerated; Reported ADR: headache [4, 5]: one report; Reported ADR: nausea [4, 5]: one report; AUC0-t ([1]; male, human, po, 600 mg): 7050 ± 1280 ng·h/mL; AUC(0-inf) ([1]; male, human, po, 600 mg): 7170 ± 1270 ng·h/mL; Cmax ([1]; male, human, po, 600 mg): 3510 ± 363 ng/mL; MRT inf ([1]; male, human, po, 600 mg): 2.4 ± 0.216 h; MRT last ([1]; male, human, po, 600 mg): 2.2 ± 0.253 h; Vd/F ([1]; male, human, po, 600 mg): 264 ± 162 L; half-life ([1]; male, human, po, 600 mg): 121 ± 56.8 min; CL/F ([1]; single oral dose 600 mg AZT, mean±SD, n=12): 86.092 ± 14.962 L/h

Row | SMILES | Plasma concentration of the phosphorylated metabolites [1] | AUC0-t [2] | AUC0-∞ [2] [ng⋅h/10^6 cell] | MRT inf [2] [h] | MRT last [2] [h] | half-life [2] [min] | MRT0-t [2] [h] | MRT0-∞ [2] [h] | t1/2 [2] [h] | further results
4 | Cc1cn([C@H]2C[C@H](N=[N+]=[N-])[C@@H](COP(=O)(O)O)O2)c(=O)[nH]c1=O [AZT-MP, AZT monophosphate] | not present in measurable levels | 2.548 ng⋅h/10^6 cell and 2.548±0.656 ng⋅h/10^6 cell | 6.343±2.964 | – | – | – | 4.190 ± 0.347 | 18.715 ± 12.856 | 13.428 ± 9.611 | –
